In ChEMBL document CHEMBL1649387, “Synthesis and evaluation of quinonoid compounds against tumor cell lines” (Eur J Med Chem, 2011):
Activity calls are given as the source filed them. The calls are words filed in the database; no cut-off is given here.

How the values were obtained:
PBMC = experiment: Cytotoxicity against human PBMC cells after 72 hrs by Alamar Blue assay; format: cell-based
HL-60 [1] = experiment: Cytotoxicity against human HL60 cells after 72 hrs by MTT assay; format: functional, cell-based; settings: HL-60, 72 h
MDA-MB-435 [2] = experiment: Cytotoxicity against human MDA-MB-435 cells after 72 hrs by MTT assay; format: functional, cell-based; settings: MDA-MB-435, 72 h
HCT-8 [3] = experiment: Cytotoxicity against human HCT8 cells after 72 hrs by MTT assay; format: functional, cell-based; settings: HCT-8, 72 h
SF-295 [4] = experiment: Cytotoxicity against human SF295 cells after 72 hrs by MTT assay; format: functional, cell-based; settings: SF-295, 72 h
HL-60 [5] = experiment: Induction of apoptosis in human HL60 cells assessed as apoptotic nuclei at 5 uM after 24 hrs by acridine orange/ethidium bromide staining based fluorescence microscopy; format: functional
Summary of the method: (§1)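 Cells exposed 24 h, with or without 24 h pretreatment with 1-bromoheptane. Cell suspension mixed with acridine orange/ethidium bromide (each 100 in PBS) and spread on slide. 300 cells counted per point by fluorescence microscopy to give % apoptotic cells. Mean ± S.E.M. of three experiments.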

MDA-MB-435 [6] = experiment: Induction of apoptosis in human MDA-MB-435 cells assessed as apoptotic nuclei at 5 uM after 24 hrs by acridine orange/ethidium bromide staining based fluorescence microscopy; format: functional; summary of the method: as §1
HCT-8 [7] = experiment: Induction of apoptosis in human HCT8 cells assessed as apoptotic nuclei at 5 uM after 24 hrs by acridine orange/ethidium bromide staining based fluorescence microscopy; format: functional; summary of the method: as §1
SF-295 [8] = experiment: Induction of apoptosis in human SF295 cells assessed as apoptotic nuclei at 5 uM after 24 hrs by acridine orange/ethidium bromide staining based fluorescence microscopy; format: functional; summary of the method: as §1
HL-60 [9] = experiment: Induction of apoptosis in human HL60 cells assessed as apoptotic nuclei at 5 uM after 24 hrs by acridine orange/ethidium bromide staining based fluorescence microscopy in presence of 1-bromoheptane; format: functional; summary of the method: as §1
MDA-MB-435 [10] = experiment: Induction of apoptosis in human MDA-MB-435 cells assessed as apoptotic nuclei at 5 uM after 24 hrs by acridine orange/ethidium bromide staining based fluorescence microscopy in presence of 1-bromoheptane; format: functional; summary of the method: as §1
HCT-8 [11] = experiment: Induction of apoptosis in human HCT8 cells assessed as apoptotic nuclei at 5 uM after 24 hrs by acridine orange/ethidium bromide staining based fluorescence microscopy in presence of 1-bromoheptane; format: functional; summary of the method: as §1
SF-295 [12] = experiment: Induction of apoptosis in human SF295 cells assessed as apoptotic nuclei at 5 uM after 24 hrs by acridine orange/ethidium bromide staining based fluorescence microscopy in presence of 1-bromoheptane; format: functional; summary of the method: as §1
MDA-MB-435 [13] = experiment: Induction of lipid peroxidation in human MDA-MB-435 cells assessed as increase in TBARS formation at 5 uM after 24 hrs; format: functional, cell-based
Summary of the method: (§2)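 Cells treated 24 h, with or without 24 h pretreatment with 5 mM NAC. Cells lysed with Tris-HCl (15 mM, 1 h) and heated with TCA/HCl/thiobarbituric acid for 15 min at 100 °C, then centrifuged. TBARS read at 532 nm against hydrolyzed 1,1,3,3-tetramethoxypropane standard and normalized to protein.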

HL-60 [14] = experiment: Induction of lipid peroxidation in human HL60 cells assessed as increase in TBARS formation at 5 uM after 24 hrs in presence of […]; format: functional, cell-based; summary of the method: as §2
MDA-MB-435 [15] = experiment: Induction of apoptosis in human MDA-MB-435 cells assessed as cell viability at 5 uM after 24 hrs by trypan blue exclusion assay in presence of […]; format: functional, cell-based
Summary of the method: (§3)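 Cells incubated 24 h, with or without 24 h pretreatment with 5 mM NAC. Viability determined by trypan blue dye exclusion.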

HL-60 [16] = experiment: Induction of apoptosis in human HL60 cells assessed as cell viability at 5 uM after 24 hrs by trypan blue exclusion assay in presence of […]; format: functional, cell-based; summary of the method: as §3
HCT-8 [17] = experiment: Induction of apoptosis in human HCT8 cells assessed as cell viability at 5 uM after 24 hrs by trypan blue exclusion assay; format: functional, cell-based; summary of the method: as §3
SF-295 [18] = experiment: Induction of apoptosis in human SF295 cells assessed as cell viability at 5 uM after 24 hrs by trypan blue exclusion assay; format: functional, cell-based; summary of the method: as §3
HL-60 [19] = experiment: Induction of apoptosis in human HL60 cells assessed as cell viability at 5 uM after 24 hrs by trypan blue exclusion assay; format: functional, cell-based; summary of the method: as §3
MDA-MB-435 [20] = experiment: Induction of apoptosis in human MDA-MB-435 cells assessed as cell viability at 5 uM after 24 hrs by trypan blue exclusion assay; format: functional, cell-based; summary of the method: as §3
HL-60 [21] = experiment: Induction of lipid peroxidation in human HL60 cells assessed as increase in TBARS formation at 5 uM after 24 hrs; format: functional, cell-based; summary of the method: as §2
HCT-8 [22] = experiment: Induction of lipid peroxidation in human HCT8 cells assessed as increase in TBARS formation at 5 uM after 24 hrs; format: functional, cell-based; summary of the method: as §2
SF-295 [23] = experiment: Induction of lipid peroxidation in human SF295 cells assessed as increase in TBARS formation at 5 uM after 24 hrs; format: functional, cell-based; summary of the method: as §2
MDA-MB-435 [24] = experiment: Induction of lipid peroxidation in human MDA-MB-435 cells assessed as increase in TBARS formation at 5 uM after 24 hrs in presence of […]; format: functional, cell-based; summary of the method: as §2
HCT-8 [25] = experiment: Induction of lipid peroxidation in human HCT8 cells assessed as increase in TBARS formation at 5 uM after 24 hrs in presence of […]; format: functional, cell-based; summary of the method: as §2
SF-295 [26] = experiment: Induction of lipid peroxidation in human SF295 cells assessed as increase in TBARS formation at 5 uM after 24 hrs in presence of […]; format: functional, cell-based; summary of the method: as §2
HCT-8 [27] = experiment: Induction of apoptosis in human HCT8 cells assessed as cell viability at 5 uM after 24 hrs by trypan blue exclusion assay in presence of […]; format: functional, cell-based; summary of the method: as §3
SF-295 [28] = experiment: Induction of apoptosis in human SF295 cells assessed as cell viability at 5 uM after 24 hrs by trypan blue exclusion assay in presence of […]; format: functional, cell-based; summary of the method: as §3
HL-60 [29] = experiment: Genotoxicity in human HL60 cells assessed as DNA strand breaks at 5 uM after 24 hrs by comet assay; format: functional, cell-based
Summary of the method: (§4)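 Cells treated 24 h, with or without 24 h pretreatment with 5 mM NAC. Cells embedded in 0.75% low-melt agarose and lysed (pH 10.0, 4 °C, ≥1 h). DNA unwound 20 min in 300 mM NaOH/1 mM EDTA (pH >13), then electrophoresed 20 min at 0.86 V/cm and stained with ethidium bromide. 100 cells scored visually into classes 0–4 to give damage index.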

MDA-MB-435 [30] = experiment: Genotoxicity in human MDA-MB-435 cells assessed as DNA strand breaks at 5 uM after 24 hrs by comet assay; format: functional, cell-based; summary of the method: as §4
HCT-8 [31] = experiment: Genotoxicity in human HCT8 cells assessed as DNA strand breaks at 5 uM after 24 hrs by comet assay; format: functional, cell-based; summary of the method: as §4
SF-295 [32] = experiment: Genotoxicity in human SF295 cells assessed as DNA strand breaks at 5 uM after 24 hrs by comet assay; format: functional, cell-based; summary of the method: as §4
HL-60 [33] = experiment: Genotoxicity in human HL60 cells assessed as DNA strand breaks at 5 uM after 24 hrs by comet assay in presence of […]; format: functional, cell-based; summary of the method: as §4
MDA-MB-435 [34] = experiment: Genotoxicity in human MDA-MB-435 cells assessed as DNA strand breaks at 5 uM after 24 hrs by comet assay in presence of […]; format: functional, cell-based; summary of the method: as §4
HCT-8 [35] = experiment: Genotoxicity in human HCT8 cells assessed as DNA strand breaks at 5 uM after 24 hrs by comet assay in presence of […]; format: functional, cell-based; summary of the method: as §4
SF-295 [36] = experiment: Genotoxicity in human SF295 cells assessed as DNA strand breaks at 5 uM after 24 hrs by comet assay in presence of […]; format: functional, cell-based; summary of the method: as §4

## O=C1c2ccccc2C(=O)c2c1ccc1nc(-c3ccccc3)[nH]c21
PBMC
  IC50: > 15.4 µM
HL-60 [1]
  IC50: > 15.4 µM
MDA-MB-435 [2]
  IC50: > 15.4 µM
HCT-8 [3]
  IC50: > 15.4 µM
SF-295 [4]
  IC50: > 15.4 µM
HL-60 [5]
  Activity: 12.59%
MDA-MB-435 [6]
  Activity: 9.02%
HCT-8 [7]
  Activity: 10.35%
SF-295 [8]
  Activity: 7.32%
HL-60 [9]
  Activity: 8.37%
MDA-MB-435 [10]
  Activity: 11.44%
HCT-8 [11]
  Activity: 8.11%
SF-295 [12]
  Activity: 9.17%

## C=CCC1=C(OC2(CC=C)C(=O)C(=O)c3ccccc3C2=O)C(=O)c2ccccc2C1=O (configuration not stated)
PBMC
  IC50: > 11.7 µM
HL-60 [1]
  IC50: > 11.7 µM
MDA-MB-435 [2]
  IC50: > 11.7 µM
HCT-8 [3]
  IC50: > 11.7 µM
SF-295 [4]
  IC50: > 11.7 µM
HL-60 [5]
  Activity: 3.91%
MDA-MB-435 [6]
  Activity: 7.94%
HCT-8 [7]
  Activity: 12.52%
SF-295 [8]
  Activity: 8.3%
HL-60 [9]
  Activity: 8.55%
MDA-MB-435 [10]
  Activity: 11.36%
HCT-8 [11]
  Activity: 9.37%
SF-295 [12]
  Activity: 11.47%

## CC(C)=CCC1=C(OC2(CC=C(C)C)C(=O)C(=O)c3ccccc3C2=O)C(=O)c2ccccc2C1=O (configuration not stated)
PBMC
  IC50: > 10.4 µM
HL-60 [1]
  IC50: > 10.4 µM
MDA-MB-435 [2]
  IC50: > 10.4 µM
HCT-8 [3]
  IC50: 9.76 µM
SF-295 [4]
  IC50: > 10.4 µM
HL-60 [5]
  Activity: 11.17%
MDA-MB-435 [6]
  Activity: 4.72%
HCT-8 [7]
  Activity: 8.52%
SF-295 [8]
  Activity: 11.45%
HL-60 [9]
  Activity: 8.46%
MDA-MB-435 [10]
  Activity: 5.82%
HCT-8 [11]
  Activity: 9.16%
SF-295 [12]
  Activity: 7.3%

## CC1(C)OC2=C(C(=O)C(=O)c3ccccc32)[C@H](n2cc(-c3ccccc3)nn2)[C@H]1Br
MDA-MB-435 [13]
  Activity: Active
HL-60 [14]
  Activity: inactive
MDA-MB-435 [15]
  Activity: inactive
HL-60 [16]
  Activity: inactive
HCT-8 [17]
  Activity: Active
SF-295 [18]
  Activity: Active
HL-60 [19]
  Activity: Active
MDA-MB-435 [20]
  Activity: Active
HL-60 [1]
  IC50: 1.01 µM
MDA-MB-435 [2]
  IC50: 1.22 µM
HCT-8 [3]
  IC50: 1.37 µM
SF-295 [4]
  IC50: 1.55 µM
HL-60 [21]
  Activity: Active
HCT-8 [22]
  Activity: Active
SF-295 [23]
  Activity: Active
MDA-MB-435 [24]
  Activity: inactive
HCT-8 [25]
  Activity: inactive
SF-295 [26]
  Activity: inactive
HCT-8 [27]
  Activity: inactive
SF-295 [28]
  Activity: inactive
HL-60 [29]
  Activity: Active
MDA-MB-435 [30]
  Activity: Active
HCT-8 [31]
  Activity: Active
SF-295 [32]
  Activity: Active
HL-60 [33]
  Activity: inactive
MDA-MB-435 [34]
  Activity: inactive
HCT-8 [35]
  Activity: inactive
SF-295 [36]
  Activity: inactive
